Publication PMC7288582 (ACS Omega, 2020)

Experiments:
[1] = DPPH radical scavenging assay; settings: antioxidant activity
Method in brief: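 Test material was polyphenolic-rich plant extracts from pressurized 50% ethanol extraction at 80 °C, microfiltration at 0.45 μm, then nanofiltration on a 200–300 Da polyamide membrane. A modified literature method was used: graded concentrations of extract or standard were mixed with methanolic DPPH solution and absorbance was read at 519 nm. Data were reported as mean ± standard deviation (n = 3).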

[2] = molecular target: T1, α-amylase from hog pancreas (Sus scrofa, UniProt P00690); assay: biochemical
T1 sequence (P00690 16-511): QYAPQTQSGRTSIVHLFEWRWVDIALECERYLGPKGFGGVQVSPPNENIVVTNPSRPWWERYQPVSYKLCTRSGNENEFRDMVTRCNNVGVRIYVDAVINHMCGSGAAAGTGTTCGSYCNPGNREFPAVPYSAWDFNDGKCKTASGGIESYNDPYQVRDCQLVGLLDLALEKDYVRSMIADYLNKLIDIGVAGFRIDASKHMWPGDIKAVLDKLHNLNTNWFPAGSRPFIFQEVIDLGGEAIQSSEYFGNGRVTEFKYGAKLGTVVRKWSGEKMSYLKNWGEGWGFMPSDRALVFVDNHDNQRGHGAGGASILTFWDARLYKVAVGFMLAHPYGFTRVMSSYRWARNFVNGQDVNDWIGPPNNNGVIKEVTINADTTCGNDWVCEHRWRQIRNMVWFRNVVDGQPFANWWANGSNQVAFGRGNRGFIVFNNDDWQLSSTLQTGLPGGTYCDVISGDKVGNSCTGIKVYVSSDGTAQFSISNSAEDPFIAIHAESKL

[3] = molecular target: α-glucosidase from Saccharomyces cerevisiae (Saccharomyces cerevisiae, UniProt P53341); assay: α-Glucosidase inhibition assay; assay type: biochemical
Sequence of α-glucosidase from Saccharomyces cerevisiae (P53341 whole entry): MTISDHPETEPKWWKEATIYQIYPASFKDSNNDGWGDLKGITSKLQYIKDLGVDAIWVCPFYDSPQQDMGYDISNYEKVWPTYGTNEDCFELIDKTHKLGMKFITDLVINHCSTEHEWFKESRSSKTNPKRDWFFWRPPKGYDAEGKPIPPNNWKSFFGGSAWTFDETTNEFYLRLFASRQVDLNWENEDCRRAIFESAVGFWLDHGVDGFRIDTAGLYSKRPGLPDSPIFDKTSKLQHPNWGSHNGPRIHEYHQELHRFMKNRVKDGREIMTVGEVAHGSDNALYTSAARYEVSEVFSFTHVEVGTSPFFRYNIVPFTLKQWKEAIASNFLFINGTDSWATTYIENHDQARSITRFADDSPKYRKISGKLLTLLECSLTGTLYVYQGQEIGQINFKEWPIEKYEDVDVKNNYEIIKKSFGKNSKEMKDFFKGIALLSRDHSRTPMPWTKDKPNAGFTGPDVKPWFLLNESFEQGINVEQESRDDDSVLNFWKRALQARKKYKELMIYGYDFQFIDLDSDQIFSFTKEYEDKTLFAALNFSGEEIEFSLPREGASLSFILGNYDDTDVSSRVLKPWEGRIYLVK

[4] = molecular target: T2, LOX (Glycine max, UniProt P08170); assay: LOX inhibition, spectrophotometric assay; assay type: biochemical
T2 sequence (P08170 1-839): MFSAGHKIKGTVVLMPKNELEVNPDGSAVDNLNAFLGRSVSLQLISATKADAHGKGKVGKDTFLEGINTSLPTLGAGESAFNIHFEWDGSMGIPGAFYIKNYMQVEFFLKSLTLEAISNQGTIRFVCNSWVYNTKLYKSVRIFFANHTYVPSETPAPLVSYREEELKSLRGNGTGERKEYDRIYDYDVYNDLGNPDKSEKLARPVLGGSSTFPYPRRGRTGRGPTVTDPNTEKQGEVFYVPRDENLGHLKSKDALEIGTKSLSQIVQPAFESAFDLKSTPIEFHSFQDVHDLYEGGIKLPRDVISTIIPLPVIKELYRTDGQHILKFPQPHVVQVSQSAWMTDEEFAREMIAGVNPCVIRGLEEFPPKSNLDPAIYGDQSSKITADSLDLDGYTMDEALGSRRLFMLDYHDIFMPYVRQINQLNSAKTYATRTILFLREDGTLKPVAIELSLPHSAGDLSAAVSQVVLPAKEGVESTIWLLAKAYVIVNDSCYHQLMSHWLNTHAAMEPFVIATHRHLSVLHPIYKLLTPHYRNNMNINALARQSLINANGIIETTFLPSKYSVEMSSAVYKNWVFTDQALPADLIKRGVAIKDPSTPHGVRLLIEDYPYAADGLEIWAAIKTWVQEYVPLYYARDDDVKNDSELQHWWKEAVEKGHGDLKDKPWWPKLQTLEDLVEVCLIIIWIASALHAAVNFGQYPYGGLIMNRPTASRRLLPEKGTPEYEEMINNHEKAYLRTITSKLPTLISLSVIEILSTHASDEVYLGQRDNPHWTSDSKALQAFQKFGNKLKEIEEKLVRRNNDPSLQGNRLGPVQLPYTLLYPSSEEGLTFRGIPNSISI

| DPPH, EC50 [1] | IC50 [2] | IC50 [4] | SMILES | IC50 [3] |
| --- | --- | --- | --- | --- |
|  | 2.55 µM | 306 µM | O=C(/C=C/c1ccc(O)c(O)c1)O[C@H](Cc1ccc(O)c(O)c1)C(=O)O [rosmarinic acid] | 12 µM |
|  | 5.19 µM | 230 µM | O=C(/C=C/c1ccc(O)c(O)c1)O[C@@H]1C[C@](O)(C(=O)O)C[C@@H](O)[C@H]1O [chlorogenic acid] |  |

Second part, the compound before the results:

| SMILES | DPPH, EC50 [1] | IC50 [2] | IC50 [4] | IC50 [3] |
| --- | --- | --- | --- | --- |
| O=C1O[C@H]([C@@H](O)CO)C(O)=C1O [ascorbic acid (vitamin C), ascorbic acid] | 3.6 ± 0.2 µg/mL |  |  |  |
| O=c1c(O[C@@H]2O[C@H](CO)[C@@H](O)[C@H](O)[C@H]2O)c(-c2ccc(O)c(O)c2)oc2cc(O)cc(O)c12 [isoquercitrin, quercetin-3-β-qlucoside] |  | 20.8 µM | 212 µM | 16.8 µM |
| C[C@@H]1O[C@@H](OC[C@H]2O[C@@H](Oc3c(-c4ccc(O)c(O)c4)oc4cc(O)cc(O)c4c3=O)[C@H](O)[C@@H](O)[C@@H]2O)[C@H](O)[C@H](O)[C@H]1O [rutin] |  | 18.7 µM | 75.8 µM | 10.8 µM |
| O=c1cc(-c2ccc(O)c(O)c2)oc2cc(O)cc(O)c12 [luteolin] |  | 68.2 µM | 109 µM | 100 µM |
